Experimental data pooled from the literature.
Each line is one published result; the experiments were not run side by side.
Target: 3-phosphoinositide-dependent protein kinase 1 (PDPK1, Homo sapiens, UniProt O15530)
Mode: inhibitor

Structure (SMILES)	assay	conditions	inhibition [%]
COc1cc(C[C@H]2C(=O)OC[C@@H]2Cc2ccc(OC)c(OC)c2)ccc1O	enzyme activity, ADP detection	100 µM	18.6
CSc1nc(C)c(-c2ccnc(Nc3ccc(N4CCOCC4)cc3)c2)[nH]1	enzyme activity	10 µM	41.3
CNC(=O)c1cc(Oc2ccc(NC(=O)Nc3ccc(Cl)c(C(F)(F)F)c3)cc2)ccn1	enzyme activity	10 µM	8
c1ccc(CNc2nc(N3CCOc4ccccc43)nc3c2CCCC3)cc1	target engagement in cells, chemoproteomics	20 mM	-11.8
CN1CC(Oc2cnc(C#N)cc2-c2ccn3nc(NC(=O)C4CC4)cc3c2)C1	enzyme activity	1 µM	12
COc1cc2ncnc(Nc3ccc(Oc4ccccc4)cc3C)c2cc1OC	enzyme activity	1 µM	-2
Nc1ncc2cc(-c3c(Cl)cccc3-c3cccnc3)c(N3C[C@@H]4[C@@H](N)[C@@H]4C3)nc2n1	enzyme activity, FRET	25 µM	0
O=C(CSc1nc2nccnc2c(=O)n1CCc1ccccc1)Nc1nccs1	enzyme activity	10 µM	11
Cc1ccc(Nc2nccc(N(C)c3ccc4c(C)n(C)nc4c3)n2)cc1S(N)(=O)=O	enzyme activity	10 µM	34
C=CC(=O)Nc1cc(Nc2nccc(Nc3cc(Cl)c(F)cc3C(C)(C)O)n2)c(OC)cc1N1CC[C@@H](N(C)C)C1	enzyme activity	1 µM	-2
CN(C)C1CCN(CC#Cc2nn(C3CCCC3)c3nc(NCc4ccccc4)ncc23)C1 (stereo not drawn)	enzyme activity, FRET	0.1 µM	0
CCCS(=O)(=O)Nc1ccc(F)c(C(=O)c2c[nH]c3ncc(-c4ccc(Cl)cc4)cc23)c1F	enzyme activity	1 µM	< 10
